Test results from ChEMBL document CHEMBL1143842, “Efficacy of tachyplesin III, colistin, and imipenem against a multiresistant Pseudomonas aeruginosa strain” (Antimicrob Agents Chemother, 2007).
Values after ≈ are worked out from the molar mass of the structure shown. Active and inactive are the calls of the source. No cut-off for these calls is given here.

Key:
Pseudomonas aeruginosa [1] = test: Antibacterial activity against Pseudomonas aeruginosa clinical isolates infected in BALB/c mouse blood at 20 mg/kg, iv after 24 hrs; type: functional
Method in brief: (§1)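 Male BALB/c mice (25–30 g) were anesthetized with ketamine 30 mg/kg i.m. They were challenged via the tail vein with 2.0 × 10^7 CFU log-phase bacteria in saline. Drug or saline was given i.v. immediately after challenge, 20 mice per group. Tail-vein blood was taken at 24 h, serially diluted and plated on blood agar for 48 h at 35°C, and CFU were counted. Detection limit was 10 CFU/ml.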

Pseudomonas aeruginosa [2] = test: Antibacterial activity against Pseudomonas aeruginosa ATCC 27853 infected in BALB/c mouse blood at 20 mg/kg, iv after 24 hrs; type: functional; method in brief: as §1
Pseudomonas aeruginosa [3] = test: Antimicrobial activity against Pseudomonas aeruginosa clinical isolates by broth microdilution method; type: functional
Method in brief: (§2)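 CLSI broth microdilution in Mueller-Hinton broth with an inoculum of 5 × 10^5 CFU/ml, incubated 18 h at 37°C in air. Plates were shaken throughout when the peptide was tested. The MIC was the lowest concentration inhibiting visible growth. Run in triplicate.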

Pseudomonas aeruginosa [4] = test: Antimicrobial activity against Pseudomonas aeruginosa ATCC 27853 by broth microdilution method; type: functional; method in brief: as §2
Pseudomonas aeruginosa [5] = test: Effect on Pseudomonas aeruginosa clinical isolate induced sepsis in BALB/c mouse assessed as mortality at 20 mg/kg, iv for 72 hrs; type: functional
Method in brief: (§3)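 Male BALB/c mice, 25–30 g, housed singly, anesthetized with ketamine 30 mg/kg im. Log-phase bacteria (grown in brain heart infusion broth, resuspended in saline) given iv via tail vein, 2.0 × 10^7 CFU. Drug at 1 or 20 mg/kg iv immediately post-challenge; saline controls. 20 mice/group; lethality over 72 h, compared by Fisher's exact test.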

Pseudomonas aeruginosa [6] = test: Effect on Pseudomonas aeruginosa ATCC 27853 induced sepsis in BALB/c mouse assessed as mortality at 20 mg/kg, iv for 72 hrs; type: functional; method in brief: as §3
Pseudomonas aeruginosa [7] = test: Reduction of Pseudomonas aeruginosa clinical isolate infection induced endotoxin levels in BALB/c mouse plasma after 24 hrs by ELISA; type: functional, organism-based
Pseudomonas aeruginosa [8] = test: Reduction of Pseudomonas aeruginosa clinical isolate infection induced IL6 levels in BALB/c mouse plasma after 24 hrs by ELISA; type: functional, organism-based
Method in brief: (§4)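 Male BALB/c mice were infected i.v. with 2.0 × 10^7 CFU and treated i.v. immediately afterwards. Tail-vein plasma was sampled at 0, 6, 12, 24 and 48 h. IL-6 and TNF-α were measured by ELISA in duplicate, with sensitivity limits of 12 pg/ml and 0.05 ng/ml respectively.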

Pseudomonas aeruginosa [9] = test: Reduction of Pseudomonas aeruginosa ATCC 27853 infection induced TNFalpha levels in BALB/c mouse plasma after 24 hrs by ELISA; type: functional, organism-based; method in brief: as §4
Pseudomonas aeruginosa [10] = test: Reduction of Pseudomonas aeruginosa clinical isolate infection induced TNFalpha levels in BALB/c mouse plasma after 24 hrs by ELISA; type: functional, organism-based; method in brief: as §4
Pseudomonas aeruginosa [11] = test: Reduction of Pseudomonas aeruginosa ATCC 27853 infection induced IL6 levels in BALB/c mouse plasma after 24 hrs by ELISA; type: functional, organism-based; method in brief: as §4
Pseudomonas aeruginosa [12] = test: Reduction of Pseudomonas aeruginosa ATCC 27853 infection induced endotoxin levels in BALB/c mouse plasma after 24 hrs by ELISA; type: functional, organism-based
Pseudomonas aeruginosa [13] = test: Antibacterial activity against Pseudomonas aeruginosa clinical isolates infected in BALB/c mouse blood at 1 mg/kg, iv after 24 hrs; type: functional; method in brief: as §1
Pseudomonas aeruginosa [14] = test: Effect on Pseudomonas aeruginosa clinical isolate induced sepsis in BALB/c mouse assessed as mortality at 1 mg/kg, iv for 72 hrs; type: functional; method in brief: as §3
Pseudomonas aeruginosa [15] = test: Effect on Pseudomonas aeruginosa ATCC 27853 induced sepsis in BALB/c mouse assessed as mortality at 1 mg/kg, iv for 72 hrs; type: functional; method in brief: as §3
Pseudomonas aeruginosa [16] = test: Antibacterial activity against Pseudomonas aeruginosa ATCC 27853 infected in BALB/c mouse blood at 1 mg/kg, iv after 24 hrs; type: functional; method in brief: as §1

| Compound | CFU (Pseudomonas aeruginosa [1]) | CFU (Pseudomonas aeruginosa [2]) | MIC (Pseudomonas aeruginosa [3]) [µg/mL] | MIC (Pseudomonas aeruginosa [4]) [µg/mL] | Activity (Pseudomonas aeruginosa [5]) [%] | Activity (Pseudomonas aeruginosa [6]) [%] | Activity (Pseudomonas aeruginosa [7]) | Activity (Pseudomonas aeruginosa [8]) | Activity (Pseudomonas aeruginosa [9]) | Activity (Pseudomonas aeruginosa [10]) | Activity (Pseudomonas aeruginosa [11]) | Activity (Pseudomonas aeruginosa [12]) | CFU (Pseudomonas aeruginosa [13]) | Activity (Pseudomonas aeruginosa [14]) [%] | Activity (Pseudomonas aeruginosa [15]) [%] | CFU (Pseudomonas aeruginosa [16]) |
| --- | --- | --- | --- | --- | --- | --- | --- | --- | --- | --- | --- | --- | --- | --- | --- | --- |
| C[C@@H](O)[C@H]1C(=O)N2C(C(=O)O)=C(SCCNC=N)C[C@H]12 [IMIPENEM ANHYDROUS] | 8.7 10^6/ml | 2.8 10^3/ml | 32 (≈ 107 µM) | 0.5 (≈ 1.67 µM) | 80 | 30 |  |  |  |  |  |  |  |  |  |  |
| CC[C@H](C)[C@H](NC(=O)CNC(=O)[C@H](CCCNC(=N)N)NC(=O)[C@H](Cc1ccc(O)cc1)NC(=O)[C@H](CS)NC(=O)[C@@H](NC(=O)[C@H](CCCNC(=N)N)NC(=O)[C@H](Cc1ccccc1)NC(=O)[C@H](CS)NC(=O)[C@H](Cc1c[nH]c2ccccc12)NC(=O)[C@@H](N)CCCCN)C(C)C)C(=O)N[C@@H](CS)C(=O)N[C@@H](Cc1ccc(O)cc1)C(=O)N[C@@H](CCCNC(=N)N)C(=O)N[C@@H](CCCCN)C(=O)N[C@@H](CS)C(=O)NC(CCCNC(=N)N)C(N)=O (single isomer, unassigned) [TACHYPLESIN III] |  |  |  |  |  |  | Active | Active | Active | Active | Active | Active |  |  |  |  |
| COLISTIN |  |  | 8 | 4 |  |  | Active | Active | Active | Active | Active | Active | 1.4 10^4/ml | 30 | 40 | 6 10^4/ml |
